Rows were chosen to be rich in hits. Some 3.7% of all compounds tested hit in one or more screens of this group.
KCNK9 block – KCNK9 potassium channel inhibitors, primary screen, HEK293 cells, thallium flux. B-score at 10 µM. 1.2% of 310,000 active. FluxOR thallium flux fluorescence; hits give low values. Potassium channel subfamily K member 9 (Homo sapiens), Q9NPC2;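 active = ratio B-score over 3 SD below the library mean, with starting fluorescence within 5 SD of its mean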;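 also: negative B-score means less thallium flux so channel inhibition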
KCNK3 block – human KCNK3 channel inhibitors, primary screen, CHO cells, FluxOR thallium flux, B-score. Potassium channel subfamily K member 3 (Homo sapiens), O14649. FluxOR fluorescence; hits give low values. B-score at 10 µM. 0.84% of 340,000 active. AID 602410, 2012;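 active = B-score under library mean minus 4 SD, starting fluorescence ratio at most library mean plus 5 SD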;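 also: more negative B-score means stronger inhibition of thallium flux through KCNK3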
KCNQ1 pot – potentiators or activators of KCNQ1 channel, primary screen, cell-based, thallium flux, high-throughput. Potassium voltage-gated channel subfamily KQT member 1 (Homo sapiens), P51787. CHO-K1 KCNQ1, thallium flux FluxOR fluorescence; hits give high values. B-score at 10 µM. 0.35% of 310,000 active. AID 2648, 2010;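 active = fluorescence ratio B-score, a plate-corrected score, at least three library SD, with initial intensity B-score within 5 SD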
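assay system = CHO-K1 cells stably expressing KCNQ1 | medium = assay buffer, equal DMSO in all wells | timing = 37 °C overnight plating, 90-min dark dye load, 20-min compound pretreatment | measured by = kinetic FluxOR thallium fluorescence, 10-s 1-Hz baseline, 110-s post-stimulus read | measure = fluorescence change relative to baseline, converted to B score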
KCNQ1 block – inhibitors of human KCNQ1 channel, primary screen, cell-based, thallium flux, high-throughput; B-score at 10 µM; 1.3% of 310,000 active; Potassium voltage-gated channel subfamily KQT member 1 (Homo sapiens), P51787; CHO-K1 KCNQ1, FluxOR thallium flux fluorescence; hits give high values;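 active = compounds whose thallium flux B-score, printed positive for inhibition, exceeds three library SD while starting fluorescence stays within three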;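 also: channel opened by potassium depolarization with thallium stimulus after 20 min compound exposure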
hERG protect – hERG rescue from dofetilide block, primary screen, cell-based, CHO-hERG, FluxOR thallium flux, dofetilide IC70; Voltage-gated inwardly rectifying potassium channel KCNH2 (Homo sapiens), Q12809; dofetilide IC70 present; activation (rescue from dofetilide block), less the hit threshold, % at 10 µM; 0.51% of 310,000 active; AID 1511, 2009;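 active = activation above the mean of controls blocked by dofetilide plus 5 SD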;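 also: thallium influx through hERG after potassium depolarization seen as dye fluorescence rise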
Target sequence (Q12809 whole entry, looked up): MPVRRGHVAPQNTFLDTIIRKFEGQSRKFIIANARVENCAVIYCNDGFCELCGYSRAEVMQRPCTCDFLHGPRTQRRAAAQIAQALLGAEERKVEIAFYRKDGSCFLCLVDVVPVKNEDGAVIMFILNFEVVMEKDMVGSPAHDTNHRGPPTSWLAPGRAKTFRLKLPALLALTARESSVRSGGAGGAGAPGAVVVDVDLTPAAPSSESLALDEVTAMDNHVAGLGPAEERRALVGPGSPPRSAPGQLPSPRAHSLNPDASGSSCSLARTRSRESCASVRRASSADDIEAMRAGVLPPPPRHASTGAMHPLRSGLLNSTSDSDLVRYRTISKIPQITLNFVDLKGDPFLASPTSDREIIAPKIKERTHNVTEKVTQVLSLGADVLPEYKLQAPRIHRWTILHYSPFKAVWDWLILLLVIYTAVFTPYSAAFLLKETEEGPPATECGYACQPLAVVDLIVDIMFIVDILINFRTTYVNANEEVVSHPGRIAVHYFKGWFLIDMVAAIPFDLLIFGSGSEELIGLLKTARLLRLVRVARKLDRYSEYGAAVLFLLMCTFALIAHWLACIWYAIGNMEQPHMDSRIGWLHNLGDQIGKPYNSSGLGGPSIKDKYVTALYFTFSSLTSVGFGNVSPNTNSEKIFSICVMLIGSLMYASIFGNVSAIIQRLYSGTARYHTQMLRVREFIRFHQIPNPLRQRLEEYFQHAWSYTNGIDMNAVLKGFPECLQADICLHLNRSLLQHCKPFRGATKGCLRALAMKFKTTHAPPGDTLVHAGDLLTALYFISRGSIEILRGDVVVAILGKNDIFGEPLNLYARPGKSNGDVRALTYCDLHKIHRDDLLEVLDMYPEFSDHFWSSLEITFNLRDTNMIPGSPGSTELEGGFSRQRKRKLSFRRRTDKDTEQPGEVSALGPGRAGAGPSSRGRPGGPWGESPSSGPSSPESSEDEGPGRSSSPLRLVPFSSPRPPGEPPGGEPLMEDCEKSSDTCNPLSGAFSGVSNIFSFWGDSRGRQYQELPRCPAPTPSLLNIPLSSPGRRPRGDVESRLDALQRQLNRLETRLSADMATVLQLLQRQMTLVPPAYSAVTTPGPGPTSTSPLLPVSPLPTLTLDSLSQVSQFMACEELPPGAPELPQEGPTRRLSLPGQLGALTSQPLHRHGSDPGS
Kir21 block – inhibitors of mouse Kir2.1 inward-rectifier potassium channel; 0.85% of 310,000 active; AID 1672, 2009; HEK293-Kir2.1, FluxOR thallium flux fluorescence; hits give low values; Inward rectifier potassium channel 2 (Mus musculus), P35561; B-score at 10 µM;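 active = fluorescence ratio B-score at or below minus 3 SD of library scores, with starting-brightness B-score within 2 SD, cut at about -4.2 in these data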;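 also: channel flux triggered by added potassium and thallium sulfate stimulus; B-score of peak minus minimum fluorescence over baseline after thallium stimulus; more negative B-score means stronger Kir2.1 block with less thallium influx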
A number is an active result; i = inactive; nt = not tested or not shown; ! = not confirmed by another sample.

SMILES | KCNK9 block | KCNK3 block | KCNQ1 pot | KCNQ1 block | hERG protect | Kir21 block
CCn1c(SCC(=O)OCC(=O)N2c3ccccc3NC(=O)C2(C)C)nnc1-c1ccco1 | i | i | i | i | 7.0 | i
CC(Sc1nnnn1C)C(=O)NC1CCCc2ccccc21 (configuration not stated) | i | i | i | i | i | i
CCN1CCc2c(sc(NC(=O)COc3ccccc3)c2C(=O)OC)C1 | i | i | i | i | i | i
CC1=CC(C)(C)N2C(=O)C3(C(C#N)=C(N)OC4=C3C(=O)CCC4)c3c(C)c(C)cc1c32 (configuration not stated) | i | i | i | i | i | i
C=CCNc1nnc(SCC(=O)N2CCC(C(N)=O)CC2)s1 | i | i | 9 | i | i | i
COc1cccc(C(=O)OCC(=O)Nc2sc3c(c2C(N)=O)CCC3)c1O | nt | i | nt | nt | nt | nt
Cc1cc(NC(=O)c2cccs2)cc(-c2nc3ncccc3o2)c1O | -8 | i | i | i | i | i
CCCCCOC(=O)Cn1c(=O)oc2ccccc21 | i | i | i | i | i | i
CCOc1ccc(-n2cnc3sc(C)c(C)c3c2=O)cc1 | i | i | i | i | 5.6 | i
COc1ccc(OC)c(Nc2c3ccccc3nc3ccccc23)c1 | i | i | i | i | i | -4.63
CC(CNC(=O)CN(C)CC(=O)Nc1ccccc1Br)c1ccccc1 (configuration not stated) | nt | i | nt | nt | nt | nt
Cc1ccc(C(=O)CC(=O)c2cc(Cl)ccc2O)cc1 | i | i | 30 | i | i | i
Cc1cccc(NC(=O)CN(C)S(=O)(=O)c2ccc3c(c2)n(C)c(=O)c(=O)n3C)c1C | i | i | i | i | i | i
COc1ccc(N(CC(O)CN2CCOCC2)S(=O)(=O)c2ccccc2)cc1 (configuration not stated) | i | i | i | i | i | i
O=C(O)c1ccc(N2CCc3ccccc32)c([N+](=O)[O-])c1 | i | i | i | i | i | i
Cc1ccc(C(=O)NCc2ccco2)cc1S(=O)(=O)N1CCCCC1 | i | i | i | i | i | i
COC(=O)[C@]1(Cc2ccccc2)N[C@H](CN(C)C(=O)COc2ccccc2)[C@@H]2C(=O)N(Cc3ccccc3)C(=O)[C@@H]21 | nt | i | nt | nt | nt | nt
CCCCCCc1cc2cc(-c3nnc(-c4ccccc4OC)o3)c(=O)oc2cc1O | i | i | i | 8 | i | i
CCc1ccc(OCc2nnc(-c3ccccc3Br)o2)cc1 | nt | -9.3 | nt | nt | nt | nt
Fc1cccc2sc(Nc3nc4cc5c(cc4s3)OCO5)nc12 | i | i | i | i | 13.3 | i
COc1cccc(OCc2nnc(SCC(=O)OC3CCCCC3)n2C)c1 | i | i | i | i | i | -4.83
CCc1ccccc1NC(=O)C1CCCN1C(=O)Nc1ccc(C)cc1 (configuration not stated) | i | i | i | i | i | i
Fc1ccc(C2CC(c3ccco3)=NN2c2ccccc2)cc1 (configuration not stated) | -7.91 | i | i | 7 | i | i
Cc1ccc(SCCNC(=O)/C=C/c2ccc(Cl)cc2)cc1 | i | i | i | i | i | i
OC(CNCCc1ccc(Cl)cc1)COc1ccc2ccccc2c1 (configuration not stated) | nt | i | nt | nt | nt | nt
CCOc1cc(/C=C2\SC(=Nc3ccccc3)N(c3ccccc3)C2=O)ccc1OCC(=O)O | i | i | i | i | i | i
Cc1c2cc[n+](CCN3CCCCC3)cc2c(C)c2c1[nH]c1ccc(O)cc12 | nt | i | nt | nt | nt | nt
C=CCc1ccccc1OCC(O)CN1CCN(Cc2ccc3c(c2)OCO3)CC1 (configuration not stated) | i | i | i | i | i | -4.6!
Cc1cc(Cl)c(OCCOCCN2CCC(C)CC2)c(Br)c1 | i | i | i | i | i | -5.2
CC(C)C[C@@H](CNCC(=O)[C@H](CC(C)C)NC(=O)c1[nH]cnc1C(=O)N[C@@H](C)CN)NC(=O)c1nc[nH]c1C(=O)N[C@@H](CC(=O)O)C(=O)O | nt | i | nt | nt | nt | nt
